{"data": "Experimental data pooled from the literature", "PIK3CG": "Phosphatidylinositol 4,5-bisphosphate 3-kinase catalytic subunit gamma isoform (PIK3CG, Homo sapiens, UniProt P48736)", "CHRM3": "Muscarinic acetylcholine receptor M3 (CHRM3, Homo sapiens, UniProt P20309)", "PTGS2": "Prostaglandin G/H synthase 2 (PTGS2, Homo sapiens, UniProt P35354)", "Inositol-tetrakisphosphate 1-kinase": "Inositol-tetrakisphosphate 1-kinase (Homo sapiens, UniProt Q13572)", "note": "Each line is one published result; the experiments were not run side by side."}
{"SMILES": "CN(C)C(=O)c1cc2cnc(Nc3ccc4c(=O)cc(N5CCNCC5)oc4c3)nc2n1C1CCCC1", "target": "PIK3CG", "test": "enzyme activity, inhibitor, radiometric", "IC50": "6.93 µM"}
{"SMILES": "O=C(CCNC(=O)CNC(=O)CC(c1ccccc1)(c1ccccc1)c1ccccc1)NC[C@@H]1CCCN(Cc2ccc(F)nc2)C1", "target": "CHRM3", "test": "ligand displacement, radioligand", "conditions": "cell membranes", "IC50": "8.2 µM"}
{"SMILES": "COc1ccc(C=NNC(=O)c2cc(-c3ccccc3)n(-c3ccc(S(N)(=O)=O)cc3)n2)cc1OC", "target": "PTGS2", "test": "enzyme activity, inhibitor", "IC50": "4.61 µM"}
{"SMILES": "CC(C)N(CCC(=O)c1ccc2ccccc2c1)Cc1ccccc1", "target": "Retinal dehydrogenase 2 (ALDH1A2, Homo sapiens, UniProt O94788)", "test": "enzyme activity, inhibitor, fluorescence", "conditions": "15 min, pH 7.5", "IC50": "< 10 µM"}
{"SMILES": "CN(C)C(=O)c1cc2cnc(Nc3ccc(-c4cccc5c(=O)cc(N6CCOCC6)oc45)c(F)c3)nc2n1C1CCCC1", "target": "PIK3CG", "test": "enzyme activity, inhibitor, radiometric", "IC50": "> 10 µM"}
{"SMILES": "Nc1ncnc2c1ncn2C1CCCO1 (stereo not drawn)", "target": "Inositol-tetrakisphosphate 1-kinase", "test": "enzyme activity, inhibitor, ADP detection", "IC50": "0.92 µM"}
{"SMILES": "O=C(CCNC(=O)CNC(=O)CC(c1ccccc1)(c1ccccc1)c1ccccc1)NC[C@@H]1CCCN(Cc2cccnc2F)C1", "target": "CHRM3", "test": "ligand displacement, radioligand", "conditions": "cell membranes", "IC50": "3.8 µM"}
{"SMILES": "COc1cc(C=NNC(=O)c2cc(-c3ccccc3)n(-c3ccc(S(N)(=O)=O)cc3)n2)cc(OC)c1OC", "target": "PTGS2", "test": "enzyme activity, inhibitor", "IC50": "2.69 µM"}
{"SMILES": "c1ccc(COc2[nH]cnc3ncnc2-3)cc1", "target": "Inositol-tetrakisphosphate 1-kinase", "test": "enzyme activity, inhibitor", "IC50": "5.3 µM"}
{"SMILES": "C=CCN1C(=O)C(=Nc2cccc(C)c2)c2ccccc21", "target": "PIK3CG", "test": "enzyme activity, inhibitor, ADP detection", "IC50": "0.0243 µM"}
{"SMILES": "CN(C)C(=O)c1cc2cnc(Nc3ccc(-c4cccc5c(=O)cc(N6CCOCC6)oc45)cn3)nc2n1C1CCCC1", "target": "PIK3CG", "test": "enzyme activity, inhibitor, radiometric", "IC50": "> 10 µM"}
{"SMILES": "Cc1cccc(N=C2C(=O)N(Cc3ccc(Br)cc3)c3ccccc32)c1", "target": "PIK3CG", "test": "enzyme activity, inhibitor, ADP detection", "IC50": "0.0098 µM"}
{"SMILES": "Nc1ncnc2c1ncn2C1CCCC1", "target": "Inositol-tetrakisphosphate 1-kinase", "test": "enzyme activity, inhibitor, ADP detection", "IC50": "0.078 µM"}
{"SMILES": "C=C(F)C(=O)N1CCN(c2nc(OC[C@@H]3CCCN3C)nc3c2CCN(c2cccc4cccc(Cl)c24)C3)C[C@@H]1CC#N", "target": "GTPase NRas (NRAS, Homo sapiens, UniProt P01111, C181S/C186S/G12C)", "test": "enzyme activity, inhibitor", "IC50": "0.747 µM"}
{"SMILES": "O=C1C(=Nc2ccccc2I)c2ccccc2N1Cc1cccc(Cl)c1", "target": "PIK3CG", "test": "enzyme activity, inhibitor, ADP detection", "IC50": "0.00407 µM"}
{"SMILES": "COc1cc(NC(=O)c2cnn(-c3ccc([N+](=O)[O-])cc3)c2C(F)(F)F)cc(OC)c1OC", "target": "PTGS2", "test": "enzyme activity, inhibitor", "IC50": "4.82 µM"}
{"SMILES": "Cc1cccc(N=C2C(=O)N(Cc3cccc(Cl)c3)c3ccccc32)c1", "target": "PIK3CG", "test": "enzyme activity, inhibitor, ADP detection", "IC50": "0.00096 µM"}
{"SMILES": "CN(C)C(=O)c1cc2cnc(Nc3cccc4c(=O)cc(N5CCOCC5)oc34)nc2n1C1CCCC1", "target": "PIK3CG", "test": "enzyme activity, inhibitor, radiometric", "IC50": "1.42 µM"}
{"SMILES": "O=C1C(=Nc2ccccc2I)c2ccccc2N1Cc1ccc(Br)cc1", "target": "PIK3CG", "test": "enzyme activity, inhibitor, ADP detection", "IC50": "0.0058 µM"}
{"SMILES": "CN(C)C(=O)c1cc2cnc(Nc3ccc4c(=O)cc(N5CCOCC5)oc4c3)nc2n1C1CCCC1", "target": "PIK3CG", "test": "enzyme activity, inhibitor, radiometric", "IC50": "0.461 µM"}
{"SMILES": "O=C1Nc2ccccc2C1=Nc1ccccc1I", "target": "PIK3CG", "test": "enzyme activity, inhibitor, ADP detection", "IC50": "0.00388 µM"}
{"SMILES": "Nc1ncnc2c1ncn2[C@@H]1O[C@H](CO)C[C@H]1O", "target": "Inositol-tetrakisphosphate 1-kinase", "test": "enzyme activity, inhibitor, ADP detection", "IC50": "2.4 µM"}
{"SMILES": "O=C1C(=Nc2ccc(Cl)cc2)c2ccccc2N1Cc1ccc([N+](=O)[O-])cc1", "target": "PIK3CG", "test": "enzyme activity, inhibitor, ADP detection", "IC50": "0.0012 µM"}
{"SMILES": "NS(=O)(=O)c1ccc(-n2nc(C(=O)NN=Cc3ccc(O)cc3)cc2-c2ccccc2)cc1", "target": "PTGS2", "test": "enzyme activity, inhibitor", "IC50": "1.42 µM"}
